What was measured:
[1] = Cytotoxicity against LPS-induced mouse RAW264.7 cells assessed as cell survival up to 100 uM by MTT assay relative to control; type: cell-based; conditions: LPS-induced RAW264.7 cells, read-out: Survival
Procedure, shortened: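 MTT viability assay on LPS-activated RAW264.7 cells, the same cells used for the NO assay; tested at concentrations up to 100 μM; triplicate experiments.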

RAW264.7 = assay: Antiinflammatory activity in mouse RAW264.7 cells assessed as inhibition of LPS-induced nitric oxide production preincubated for 2 hrs followed by LPS stimulation measured after 18 hrs by Griess assay; type: functional, cell-based
Procedure, shortened: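 LPS-activated RAW264.7 macrophages; nitric oxide production measured and IC50 derived; L-NAME as positive control; triplicate experiments.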

| Compound | viability [1] [%] | IC50 (RAW264.7) [µM] |
| --- | --- | --- |
| Cc1cc(O)cc(O)c1C(=O)O[C@@H]1CC2=C(COC(CCC(=O)O)=C2)C(=O)[C@]1(C)O (relative stereo) | 90 | 39.6 |
| Cc1cc(O)cc(O)c1C(=O)O[C@@H]1CC2=C(CO[C@](O)(CCC(=O)O)C2)C(=O)[C@]1(C)O (relative stereo) | 90 | – |
| Cc1cc(O)cc(O)c1C(=O)O[C@@H]1CC2=C(CO[C@@](O)(CCCO)C2)C(=O)[C@]1(C)O (relative stereo) | 90 | – |
| Cc1cc(O)cc(O)c1C(=O)O[C@@H]1CC2=C(CO[C@@](O)(CCC(=O)O)C2)C(=O)[C@]1(C)O (relative stereo) | 90 | – |
| Cc1cc(O)cc(O)c1C(=O)O[C@@]1(C)C(=O)C2=C(C=C(/C=C/CO)OC2)C[C@H]1O | 90 | 9.2 |
| Cc1cc(O)cc(O)c1C(=O)O[C@@H]1CC2=C(COC(/C=C/C(=O)O)=C2)C(=O)[C@]1(C)O (relative stereo) | 90 | – |
| COC(=O)[C@@H](N)CCCNC(=N)N[N+](=O)[O-] [L-NAME] | – | 30.6 |
| Cc1cc(O)cc(O)c1C(=O)O[C@@H]1CC2=C(CO[C@](O)(CCCO)C2)C(=O)[C@]1(C)O (relative stereo) | 90 | 25.5 |
